biological target: Bromodomain-containing protein 4 (Homo sapiens, UniProt O60885); assay: Inhibition of recombinant human His-tagged BRD4 bromodomain 1/2 (2 to 1362 residues) expressed in […] insect cells using biotinylated H4(1 to 21)K5/8/12/16Ac peptide as substrate preincubated for 30 mins followed by substrate addition and measured after 30 mins by Alpha screen assay; conditions: not given

SMILES | IC50 [µM]
O=C(Nc1ccc2[nH]c(=O)c3ccccc3c2c1)Oc1ccccc1 | 6.02
O=c1[nH]c2ccc(NS(=O)(=O)c3ccc4c(c3)CCO4)cc2c2ccccc12 | 13.1
O=c1[nH]c2ccc(NS(=O)(=O)c3cccs3)cc2c2ccccc12 | 6.74
N#Cc1cccc(S(=O)(=O)Nc2ccc3[nH]c(=O)c4ccccc4c3c2)c1 | 1.79
O=c1[nH]c2ccc(NS(=O)(=O)Cc3ccccc3)cc2c2ccccc12 | 5.17
O=c1[nH]c2ccc(NS(=O)(=O)C3CCCCC3)cc2c2ccccc12 | 5.92
O=C(Nc1ccc2[nH]c(=O)c3ccccc3c2c1)c1ccccc1 | 18.6
CCCCS(=O)(=O)Nc1ccc2[nH]c(=O)c3ccccc3c2c1 | 5.54
O=C(Nc1ccccc1)Nc1ccc2[nH]c(=O)c3ccccc3c2c1 | 9.93
CCCS(=O)(=O)Nc1ccc2[nH]c(=O)c3ccccc3c2c1 | 6.71
O=c1[nH]c2ccc(NS(=O)(=O)c3ccc4ccccc4c3)cc2c2ccccc12 | 7.23
O=c1[nH]c2ccc(NS(=O)(=O)C3CCCC3)cc2c2ccccc12 | 6.17

The next molecules have a lower IC50 than those just listed; values first:

IC50 [µM] | SMILES
0.93 | COc1cc(Cl)ccc1S(=O)(=O)Nc1ccc2oc(=O)ccc2c1
1.32 | COc1ccc(S(=O)(=O)Nc2ccc3[nH]c(=O)c4ccccc4c3c2)cc1
0.79 | O=c1[nH]c2ccc(NS(=O)(=O)c3cccc(Cl)c3)cc2c2ccccc12
1.25 | O=c1[nH]c2ccc(NS(=O)(=O)c3ccccc3Cl)cc2c2ccccc12
1.64 | O=c1[nH]c2ccc(NS(=O)(=O)c3ccccc3)cc2c2ccccc12
1.13 | CC(C)(C)c1ccc(S(=O)(=O)Nc2ccc3[nH]c(=O)c4ccccc4c3c2)cc1
0.48 | COc1ccccc1S(=O)(=O)Nc1ccc2[nH]c(=O)c3ccccc3c2c1
0.85 | O=c1[nH]c2ccc(NS(=O)(=O)c3ccc(Cl)cc3)cc2c2ccccc12

test system: A549; assay: Antiproliferative activity against human A549 cells incubated for 48 hrs by MTT assay; type: functional, cell-based; conditions: A549, 48 h
Summary of the method: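 Cells kept in DMEM or RPMI 1640 with 10% FBS at 37 °C, 5% CO2. MTT added for 4 h at 37 °C, formazan dissolved in DMSO, OD read at 570 nm. Survival % taken relative to blank and control wells. Triplicate runs; IC50 from curve fit.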

SMILES | IC50 [µM]
COc1cc(Cl)ccc1S(=O)(=O)Nc1ccc2oc(=O)ccc2c1 | 4.63

From ChEMBL document CHEMBL4351018, “Novel phenanthridin-6(5H)-one derivatives as potent and selective BET bromodomain inhibitors: Rational design, synthesis and biological evaluation” (Eur J Med Chem, 2019)
